From ChEMBL document CHEMBL1166015, “Design, synthesis, and docking of highly hypolipidemic agents: Schizosaccharomyces pombe as a new model for evaluating alpha-asarone-based HMG-CoA reductase inhibitors” (Bioorg Med Chem, 2010)
pIC50: −log10 of the molar value.

Columns and labels:
Mus musculus [1] = test: Hypolipidemic activity in high cholesterol diet fed ICR mouse assessed as reduction of HDL cholesterol level at 50 mg/kg/day, po after 12 hrs of last cholesterol challenge relative to control; parameters: scale not given: the % may be the effect or the level left
Mus musculus [2] = test: Hypolipidemic activity in ICR mouse assessed as decrease in Tyloxapol-induced LDL-cholesterol level at 50 mg/kg, ip administered 1 hr before Tyloxapol challenge and 22, 48 hrs after Tyloxapol challenge measured after 22 hrs relative to control; type: functional; parameters: scale not given: the % may be the effect or the level left; settings: route oral, in the assay text read “po administered” for “ip administered”
Method in brief: (§1)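 Male ICR mice (24–27 g), groups of six. Hyperlipidemia induced by ip Tyloxapol (Triton WR 1339) 400 mg/kg in water. Drug given at 5 mL/kg 1 h before and 22 and 48 h after injection; vehicle controls. Blood drawn 22 h post-injection by periorbital bleeding. Serum total cholesterol, HDL-C and triglycerides measured on an automatic analyzer; LDL-C by the Friedewald equation. Values are % of the Tyloxapol group, mean ± SE.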

Mus musculus [3] = test: Hypolipidemic activity in high cholesterol diet fed ICR mouse assessed as reduction of triglyceride level at 50 mg/kg/day, po after 12 hrs of last cholesterol challenge relative to control; parameters: scale not given: the % may be the effect or the level left
Mus musculus [4] = test: Hypolipidemic activity in ICR mouse assessed as decrease in Tyloxapol-induced total cholesterol level at 50 mg/kg, ip administered 1 hr before Tyloxapol challenge and 22, 48 hrs after Tyloxapol challenge measured after 22 hrs relative to control; type: functional; parameters: scale not given: the % may be the effect or the level left; settings: route oral, in the assay text read “po administered” for “ip administered”
Method in brief: as §1

Mus musculus [5] = test: Hypolipidemic activity in high cholesterol diet fed ICR mouse assessed as reduction of triglyceride level at 100 mg/kg/day, po after 12 hrs of last cholesterol challenge relative to control; parameters: scale not given: the % may be the effect or the level left
Mus musculus [6] = test: Hypolipidemic activity in ICR mouse assessed as decrease in Tyloxapol-induced triglyceride level at 100 mg/kg, ip administered 1 hr before Tyloxapol challenge and 22, 48 hrs after Tyloxapol challenge measured after 22 hrs relative to control; type: functional; parameters: scale not given: the % may be the effect or the level left; settings: route intraperitoneal
Method in brief: as §1

Mus musculus [7] = test: Hypolipidemic activity in high cholesterol diet fed ICR mouse assessed as reduction of LDL cholesterol level at 100 mg/kg/day, po after 12 hrs of last cholesterol challenge relative to control; parameters: scale not given: the % may be the effect or the level left
Mus musculus [8] = test: Hypolipidemic activity in high cholesterol diet fed ICR mouse assessed as reduction of LDL cholesterol level at 50 mg/kg/day, po after 12 hrs of last cholesterol challenge relative to control; parameters: scale not given: the % may be the effect or the level left
Mus musculus [9] = test: Hypolipidemic activity in high cholesterol diet fed ICR mouse assessed as reduction of total cholesterol level at 100 mg/kg/day, ip after 12 hrs of last cholesterol challenge relative to control; type: functional; parameters: scale not given: the % may be the effect or the level left; settings: route intraperitoneal
Method in brief: (§2)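 Male ICR mice (24–27 g), six per group, were fed a high-cholesterol diet ad libitum for 6 days (1.0% cholesterol, 0.5% sodium cholate, 5% butter, 30% sucrose, 10% casein, 53.5% chow). Basal-diet mice served as controls. Dosing was 5 mL/kg and solutions were made fresh. Mice were fasted 12 h before sacrifice and bled periorbitally. Serum TC, HDL-C and TG were read on an analyzer, with LDL-C by Friedewald.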

Mus musculus [10] = test: Hypolipidemic activity in ICR mouse assessed as decrease in Tyloxapol-induced total cholesterol level at 100 mg/kg, ip administered 1 hr before Tyloxapol challenge and 22, 48 hrs after Tyloxapol challenge measured after 22 hrs relative to control; type: functional; parameters: scale not given: the % may be the effect or the level left; settings: route oral, in the assay text read “po administered” for “ip administered”
Method in brief: as §1

Mus musculus [11] = test: Hypolipidemic activity in ICR mouse assessed as decrease in Tyloxapol-induced triglyceride level at 50 mg/kg, ip administered 1 hr before Tyloxapol challenge and 22, 48 hrs after Tyloxapol challenge measured after 22 hrs relative to control; type: functional; parameters: scale not given: the % may be the effect or the level left; settings: route intraperitoneal
Method in brief: as §1

Mus musculus [12] = test: Hypolipidemic activity in ICR mouse assessed as decrease in Tyloxapol-induced LDL-cholesterol level at 100 mg/kg, ip administered 1 hr before Tyloxapol challenge and 22, 48 hrs after Tyloxapol challenge measured after 22 hrs relative to control; type: functional; parameters: scale not given: the % may be the effect or the level left; settings: route oral, in the assay text read “po administered” for “ip administered”
Method in brief: as §1

Mus musculus [13] = test: Hypolipidemic activity in high cholesterol diet fed ICR mouse assessed as reduction of total cholesterol level at 50 mg/kg, ip after 12 hrs of last cholesterol challenge relative to control; type: functional; parameters: scale not given: the % may be the effect or the level left; settings: route intraperitoneal
Method in brief: as §2

Mus musculus [14] = test: Hypolipidemic activity in high cholesterol diet fed ICR mouse assessed as reduction of HDL cholesterol level at 100 mg/kg/day, po after 12 hrs of last cholesterol challenge relative to control; parameters: scale not given: the % may be the effect or the level left
Mus musculus [15] = test: Hypolipidemic activity in ICR mouse assessed as decrease in Tyloxapol-induced HDL-cholesterol level at 100 mg/kg, ip administered 1 hr before Tyloxapol challenge and 22, 48 hrs after Tyloxapol challenge measured after 22 hrs relative to control; type: functional; parameters: scale not given: the % may be the effect or the level left; settings: route intraperitoneal
Method in brief: as §1

Mus musculus [16] = test: Hypolipidemic activity in ICR mouse assessed as decrease in Tyloxapol-induced HDL-cholesterol level at 50 mg/kg, ip administered 1 hr before Tyloxapol challenge and 22, 48 hrs after Tyloxapol challenge measured after 22 hrs relative to control; type: functional; parameters: scale not given: the % may be the effect or the level left; settings: route oral, in the assay text read “po administered” for “ip administered”
Method in brief: as §1

[17] = molecular target: T1, 3-hydroxy-3-methylglutaryl-coenzyme A reductase (Schizosaccharomyces pombe 972h-, UniProt Q10283); test: Inhibition of Schizosaccharomyces pombe HMG-CoA reductase by spectrophotometry; settings: read-out: IC50
T1 sequence (Q10283 whole entry): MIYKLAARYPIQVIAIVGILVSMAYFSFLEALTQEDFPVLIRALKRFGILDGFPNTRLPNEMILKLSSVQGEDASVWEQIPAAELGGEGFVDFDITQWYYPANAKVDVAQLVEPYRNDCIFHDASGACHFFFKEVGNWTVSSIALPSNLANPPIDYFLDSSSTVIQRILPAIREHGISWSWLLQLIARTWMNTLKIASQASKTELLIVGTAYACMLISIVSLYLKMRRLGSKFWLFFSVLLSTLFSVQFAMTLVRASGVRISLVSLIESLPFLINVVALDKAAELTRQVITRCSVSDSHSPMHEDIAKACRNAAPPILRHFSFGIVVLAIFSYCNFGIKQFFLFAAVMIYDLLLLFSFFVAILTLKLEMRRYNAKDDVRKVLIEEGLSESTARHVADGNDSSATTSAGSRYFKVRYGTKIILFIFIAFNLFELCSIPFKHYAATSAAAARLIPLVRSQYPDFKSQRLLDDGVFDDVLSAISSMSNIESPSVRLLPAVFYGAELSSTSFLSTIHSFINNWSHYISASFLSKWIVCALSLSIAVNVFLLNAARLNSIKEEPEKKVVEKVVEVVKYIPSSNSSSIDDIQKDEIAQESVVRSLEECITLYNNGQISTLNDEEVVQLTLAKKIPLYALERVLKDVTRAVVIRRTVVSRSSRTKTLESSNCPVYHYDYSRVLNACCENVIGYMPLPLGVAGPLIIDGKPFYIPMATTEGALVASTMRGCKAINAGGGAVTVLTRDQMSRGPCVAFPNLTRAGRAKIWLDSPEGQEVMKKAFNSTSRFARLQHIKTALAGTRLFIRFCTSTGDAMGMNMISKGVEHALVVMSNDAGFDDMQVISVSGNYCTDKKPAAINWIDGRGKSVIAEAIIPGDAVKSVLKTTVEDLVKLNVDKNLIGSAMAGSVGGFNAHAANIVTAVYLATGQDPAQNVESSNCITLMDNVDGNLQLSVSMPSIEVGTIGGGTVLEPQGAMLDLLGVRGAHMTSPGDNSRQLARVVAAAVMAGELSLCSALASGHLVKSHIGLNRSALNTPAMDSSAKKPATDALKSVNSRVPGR
Method in brief: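 Membrane HMGR partially purified from S. pombe 972 h (YPD, 28 °C, 48 h) via centrifugation, Triton X-100 solubilization, 65 °C heat step, ammonium sulfate and calcium phosphate gel. Enzyme activated 37 °C 30 min, pre-incubated with compound (DMSO stocks 1–5 mM) 30 min at 37 °C. Assay: 200 µg enzyme, 0.13 mM HMG-CoA, 50 mM Tris-HCl pH 7.5; started with 0.13 mM NADPH; A340 decrease over 2 min; triplicate; IC50 derived.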

- pIC50 [17]: 4.10
Structure (SMILES): C=CCc1cc(OC)c(OC)cc1O
- Activity (Mus musculus [1]): -40.08%
- Activity (Mus musculus [2]): -42.98%
- Activity (Mus musculus [3]): -37.78%
- Activity (Mus musculus [4]): -49.79%
- Activity (Mus musculus [5]): -42.39%
- Activity (Mus musculus [6]): -6.83%
- Activity (Mus musculus [7]): -44.22%
- Activity (Mus musculus [8]): 26.49%
- Activity (Mus musculus [9]): -40.67%
- Activity (Mus musculus [10]): -54.11%
- Activity (Mus musculus [11]): -23.2%
- Activity (Mus musculus [12]): -52.07%
- Activity (Mus musculus [13]): -33.45%
- Activity (Mus musculus [14]): -35.96%
- Activity (Mus musculus [15]): -41.77%
- Activity (Mus musculus [16]): -39.67%
